Laboratory results reported in ChEMBL document CHEMBL1126679 (J Med Chem, 1993).
pKi: −log10 of the molar value.

Columns and labels:
[1] = Binding affinity against 5-hydroxytryptamine 1A receptor from bovine hippocampus, used [3H]8-OH-DPAT as radioligand
D(2) dopamine receptor [2] = target: T1, D(2) dopamine receptor (Homo sapiens, UniProt P14416); experiment: Intrinsic activity against dopamine D 2 receptor; type: functional; conditions: Cricetulus griseus
How it was run: (§1)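 Membranes from CHO cells stably transfected with D2 receptor. Low-affinity agonist state affinity came from [3H]raclopride displacement with high GTP, and high-affinity state affinity from [3H]U-86170 displacement without GTP.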

D(2) dopamine receptor [3] = target: T1, D(2) dopamine receptor; experiment: Compound was tested for agonistic activity against D2 receptor from cloned CHO cells, used [3H]U-86170 as radioligand; type: functional, cell-based, Cricetulus griseus
D(2) dopamine receptor [4] = target: D(2) dopamine receptor (Rattus norvegicus, UniProt P61169); experiment: Compound was tested for antagonistic activity against D2 receptor from rat striatum, used [3H]raclopride as radioligand; type: functional
Chain of D(2) dopamine receptor (Rattus norvegicus, UniProt P61169) (P61169 whole entry): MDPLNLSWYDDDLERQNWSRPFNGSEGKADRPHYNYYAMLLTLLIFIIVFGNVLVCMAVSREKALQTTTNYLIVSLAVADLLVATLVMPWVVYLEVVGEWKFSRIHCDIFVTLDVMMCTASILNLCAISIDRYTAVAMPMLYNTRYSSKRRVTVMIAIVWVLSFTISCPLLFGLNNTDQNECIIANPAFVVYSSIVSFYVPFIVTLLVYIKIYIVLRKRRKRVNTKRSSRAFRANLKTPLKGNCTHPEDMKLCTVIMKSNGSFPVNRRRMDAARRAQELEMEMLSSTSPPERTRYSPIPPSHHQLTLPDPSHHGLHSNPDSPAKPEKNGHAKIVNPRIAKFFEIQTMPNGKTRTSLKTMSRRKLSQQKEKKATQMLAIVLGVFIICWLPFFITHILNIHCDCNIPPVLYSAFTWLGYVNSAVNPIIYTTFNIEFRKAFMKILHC

[5] = (§2) Intrinsic activity was 100% of highest possible agonist.; type: functional
How it was run: as §1

[6] = as §2; type: functional; remark: listed apart in the source
D(2) dopamine receptor [7] = target: T1, D(2) dopamine receptor; experiment: Intrinsic activity was Determined; type: functional
[8] = Intrinsic activity was 0%of highest possible antagonist.; type: functional
How it was run: as §1

T1 sequence (P14416 whole entry): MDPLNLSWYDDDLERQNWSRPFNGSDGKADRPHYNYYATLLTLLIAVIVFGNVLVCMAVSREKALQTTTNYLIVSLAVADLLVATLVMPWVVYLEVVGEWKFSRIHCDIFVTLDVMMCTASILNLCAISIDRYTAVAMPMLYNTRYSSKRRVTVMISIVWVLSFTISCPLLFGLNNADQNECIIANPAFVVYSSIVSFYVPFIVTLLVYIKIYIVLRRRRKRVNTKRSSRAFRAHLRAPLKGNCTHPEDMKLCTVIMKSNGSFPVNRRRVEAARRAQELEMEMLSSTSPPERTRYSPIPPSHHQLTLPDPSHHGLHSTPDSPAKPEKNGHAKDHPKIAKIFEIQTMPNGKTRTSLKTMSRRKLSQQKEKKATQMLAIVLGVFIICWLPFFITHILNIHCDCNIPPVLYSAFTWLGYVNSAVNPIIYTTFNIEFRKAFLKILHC

CCCN1[C@@H](C)C[C@@H]2Cc3cccc(OC)c3C[C@@H]21
pKi [1]: 7.96 | Intrinsic activity (D(2) dopamine receptor [2]): 21%

CCCN1[C@H](C)C[C@@H]2Cc3cccc(OC)c3C[C@@H]21
pKi [1]: 6.42

Cc1[nH]c2cccc3c2c1C[C@@H]1C3C[C@H](NC(=O)C(C)(C)C)CN1C (some centres undefined)
pKi (D(2) dopamine receptor [3]): 8.51 | Intrinsic activity (D(2) dopamine receptor [2]): 11%

CN1C[C@@H](NC(=O)C(C)(C)C)CC2c3cccc4[nH]c(Cl)c(c34)C[C@H]21 (some centres undefined)
pKi (D(2) dopamine receptor [3]): 8.44 | Intrinsic activity (D(2) dopamine receptor [2]): 0% | pKi (D(2) dopamine receptor [4]): 9.33

C=CCN1CC[C@H]2c3c(cccc3OC)CC[C@H]21 [listing 1 of 2 here]
pKi (D(2) dopamine receptor [3]): 8.17

CCCN(CCC)[C@@H]1Cc2cccc3[nH]c(=O)n(c23)C1
pKi (D(2) dopamine receptor [3]): 8.77 | pKi (D(2) dopamine receptor [4]): 8.27

CCCN[C@@H]1CCc2c(OC)cccc2[C@@H]1C
pKi (D(2) dopamine receptor [3]): 7.85 | Intrinsic activity (D(2) dopamine receptor [2]): 3% | pKi (D(2) dopamine receptor [4]): 6.75

CCCN(CCC)[C@@H]1CCc2c(OC)cccc2[C@@H]1C
pKi (D(2) dopamine receptor [3]): 7.89 | Intrinsic activity (D(2) dopamine receptor [2]): 0 | pKi (D(2) dopamine receptor [4]): 7.66

CCCN1CC[C@H]2c3c(cccc3OC)CC[C@H]21 [listing 1 of 2 here]
pKi [1]: 9.70

C=CCN1CC[C@H]2c3cccc(O)c3CC[C@H]21
pKi (D(2) dopamine receptor [3]): 6.97 | Intrinsic activity (D(2) dopamine receptor [2]): 22% | pKi (D(2) dopamine receptor [4]): 7.31

C=CCN1CC[C@@H]2c3cccc(O)c3CC[C@@H]21
pKi (D(2) dopamine receptor [3]): 7.23 | Intrinsic activity (D(2) dopamine receptor [2]): 47% | pKi (D(2) dopamine receptor [4]): 6.59

C=CCN1CC[C@@H]2c3cccc(OC)c3CC[C@@H]21
pKi (D(2) dopamine receptor [4]): < 6.00

C=CCN1CC[C@@H]2Cc3c(O)cccc3C[C@H]21
Intrinsic activity (D(2) dopamine receptor [2]): 106%

C=CCN1CC[C@@H]2Cc3c(cccc3OC)C[C@H]21
Intrinsic activity [5]: 100%

C=CCN1CC[C@H]2c3c(cccc3OC)CC[C@H]21 [listing 2 of 2 here]
Intrinsic activity (D(2) dopamine receptor [2]): 24%

C=CCN1CC[C@H]2c3cccc(OC)c3CC[C@H]21
Intrinsic activity (D(2) dopamine receptor [2]): 0%

CCCN(CCC)[C@@H]1Cc2cccc3nc(O)n(c23)C1
Intrinsic activity [6]: 91

CCCN1CC[C@@H]2Cc3c(O)cccc3C[C@H]21
Intrinsic activity (D(2) dopamine receptor [2]): 109%

CCCN1CC[C@@H]2Cc3c(cccc3OC)C[C@H]21
Intrinsic activity (D(2) dopamine receptor [2]): 37%

CCCN1CC[C@H]2c3c(cccc3OC)CC[C@H]21 [listing 2 of 2 here]
Intrinsic activity (D(2) dopamine receptor [2]): 37%

CCCN1C[C@H](CSC)C[C@@H]2c3cccc4[nH]cc(c34)C[C@H]21
Intrinsic activity (D(2) dopamine receptor [2]): 66%

C=CCN1CCC2Cc3c(cccc3OC)C[C@H]21 (mixture of isomers)
Intrinsic activity [5]: 100% | pKi (D(2) dopamine receptor [4]): < 6.00

CCCN1CCC2Cc3c(O)cccc3C[C@H]21 (mixture of isomers)
pKi (D(2) dopamine receptor [3]): 8.62 | Intrinsic activity (D(2) dopamine receptor [2]): 79% | pKi (D(2) dopamine receptor [4]): 7.77

C=CCN1CCC2c3cccc(OC)c3CC[C@@H]21 (mixture of isomers)
Intrinsic activity (D(2) dopamine receptor [2]): 0% | pKi (D(2) dopamine receptor [4]): 7.00

CCCN1CCC2Cc3c(cccc3OC)C[C@H]21 (mixture of isomers)
pKi (D(2) dopamine receptor [3]): 7.00 | Intrinsic activity (D(2) dopamine receptor [2]): 100% | pKi (D(2) dopamine receptor [4]): 6.06

C=CCN1CCC2Cc3c(O)cccc3C[C@H]21 (mixture of isomers)
pKi (D(2) dopamine receptor [3]): 8.85 | Intrinsic activity (D(2) dopamine receptor [2]): 91% | pKi (D(2) dopamine receptor [4]): 7.60

C=CCN1CCC2c3cccc(OC)c3CC[C@H]21 (mixture of isomers)
Intrinsic activity (D(2) dopamine receptor [2]): 0%

C=CCN1CCC2c3c(O)cccc3CCC21 (racemic)
Intrinsic activity (D(2) dopamine receptor [2]): 13% | pKi (D(2) dopamine receptor [4]): 7.60

CCCN1CCC2Cc3c(O)cccc3CC21 (racemic)
pKi (D(2) dopamine receptor [3]): 7.96 | Intrinsic activity (D(2) dopamine receptor [2]): 61% | pKi (D(2) dopamine receptor [4]): 6.53

C=CCN1CCC2Cc3c(cccc3OC)CC21 (racemic)
pKi (D(2) dopamine receptor [4]): 6.37

CCCN(CCC)[C@@H]1Cc2cccc3c2N(C1)C(=O)NC3 (racemic)
pKi (D(2) dopamine receptor [3]): 7.24 | Intrinsic activity (D(2) dopamine receptor [2]): 30% | pKi (D(2) dopamine receptor [4]): < 6.00

CCCN(CCC)[C@@H]1Cc2cccc3ccc(=O)n(c23)C1 (racemic)
pKi (D(2) dopamine receptor [3]): 8.46 | Intrinsic activity (D(2) dopamine receptor [2]): 79% | pKi (D(2) dopamine receptor [4]): 7.73

C=CCN1CC[C@H]2c3c(cccc3OC)CC[C@H]21 (racemic) [listing 1 of 2 here]
pKi (D(2) dopamine receptor [3]): 8.15

C=CCN1CCC2c3c(cccc3OC)CCC21 (racemic)
pKi (D(2) dopamine receptor [3]): 8.07 | Intrinsic activity (D(2) dopamine receptor [2]): 0%

CCCN(CCC)[C@@H]1Cc2cccc3c2N(CC(=O)N3)C1 (racemic)
Intrinsic activity (D(2) dopamine receptor [2]): 70% | pKi (D(2) dopamine receptor [4]): 7.55

CCCN(CCC)[C@@H]1Cc2cccc3nc(S)n(c23)C1 (racemic)
pKi (D(2) dopamine receptor [3]): 9.22 | Intrinsic activity (D(2) dopamine receptor [2]): 100% | pKi (D(2) dopamine receptor [4]): 7.41

CCCN1C[C@H]2c3c(cccc3OC)CC[C@H]21 (racemic)
pKi (D(2) dopamine receptor [4]): 6.48

CCCN1CC[C@H]2c3c(cccc3OC)CC[C@H]21 (racemic)
pKi (D(2) dopamine receptor [4]): < 6.00

C=CCN1CC[C@H]2c3c(O)cccc3CC[C@H]21 (racemic)
pKi (D(2) dopamine receptor [3]): 6.82 | Intrinsic activity (D(2) dopamine receptor [7]): 7%

Oc1cccc2c1CC[C@@H]1NCCC[C@@H]21 (racemic)
pKi (D(2) dopamine receptor [3]): 7.96 | Intrinsic activity (D(2) dopamine receptor [2]): 53 | pKi (D(2) dopamine receptor [4]): 7.42

C=CCN1CC[C@H]2c3c(cccc3OC)CC[C@H]21 (racemic) [listing 2 of 2 here]
Intrinsic activity (D(2) dopamine receptor [2]): 15%

CCCN1CC[C@H]2c3cccc(OC)c3CC[C@@H]21 (racemic)
Intrinsic activity [8]: 0%

CCCN1CCC2c3cccc(O)c3CCC21 (racemic; 14a) [listing 1 of 2 here]
pKi (D(2) dopamine receptor [3]): 7.03 | pKi (D(2) dopamine receptor [4]): 7.48

CCCN1CCC2c3cccc(O)c3CCC21 (racemic; 14a) [listing 2 of 2 here]
Intrinsic activity (D(2) dopamine receptor [2]): 28%

C=CCN1CCC2c3cccc(O)c3CCC21 (racemic; 14c) [listing 1 of 2 here]
pKi (D(2) dopamine receptor [3]): 8.39

C=CCN1CCC2c3cccc(O)c3CCC21 (racemic; 14c) [listing 2 of 2 here]
Intrinsic activity (D(2) dopamine receptor [2]): 44%

CCCN1CCC2c3cccc(O)c3CCC21 (racemic; 15a) [listing 1 of 2 here]
pKi (D(2) dopamine receptor [3]): 6.66 | pKi (D(2) dopamine receptor [4]): < 6.00

CCCN1CCC2c3cccc(O)c3CCC21 (racemic; 15a) [listing 2 of 2 here]
Intrinsic activity (D(2) dopamine receptor [2]): 1%

C=CCN1CCC2c3cccc(O)c3CCC21 (racemic; 15c) [listing 1 of 2 here]
pKi (D(2) dopamine receptor [3]): 7.12 | pKi (D(2) dopamine receptor [4]): 6.70

C=CCN1CCC2c3cccc(O)c3CCC21 (racemic; 15c) [listing 2 of 2 here]
Intrinsic activity (D(2) dopamine receptor [2]): 29%

C=CCN1CC[C@H]2Cc3c(O)cccc3CC21 (single isomer, unassigned)
pKi (D(2) dopamine receptor [3]): 6.63 | Intrinsic activity (D(2) dopamine receptor [2]): 21% | pKi (D(2) dopamine receptor [4]): 7.33

CCCN1CC[C@H]2Cc3c(O)cccc3CC21 (single isomer, unassigned)
pKi (D(2) dopamine receptor [3]): 6.04 | Intrinsic activity (D(2) dopamine receptor [2]): 18% | pKi (D(2) dopamine receptor [4]): < 6.20

CCCN1CC[C@H]2c3c(cccc3OC)CC[C@H]21 (single isomer, unassigned)
pKi (D(2) dopamine receptor [4]): < 6.00

CCCN1CC[C@H]2c3c(O)cccc3CC[C@H]21 (single isomer, unassigned) [listing 1 of 2 here]
pKi (D(2) dopamine receptor [3]): > 7.30

C=CCN1CC[C@H]2Cc3c(cccc3OC)CC21 (single isomer, unassigned)
Intrinsic activity [8]: 0%

C=CCN1CC[C@H]2c3c(cccc3OC)CC[C@H]21 (single isomer, unassigned)
Intrinsic activity (D(2) dopamine receptor [2]): 17%

CCCN1CC[C@H]2c3c(O)cccc3CC[C@H]21 (single isomer, unassigned) [listing 2 of 2 here]
Intrinsic activity (D(2) dopamine receptor [7]): 0%
